Series [1] has as its system LLC-PK1. Put plainly: Induction of apoptosis in pig LLC-PK1 cells at 0.192 to 0.384 mM after 24 hrs electoporated in presence of compound. The format is functional, cell-based. The following applies: Sus scrofa. In a few lines: (§1)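 LLC-PK1 cells were electroporated with or without aminoglycoside at increasing concentrations, up to 0.384 mM, present during the pulse. Cells were then returned to aminoglycoside-free medium. Apoptotic nuclei were enumerated 24 h later. Values are mean ± SD, n = 3, by two-tailed ANOVA against controls.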

Series [2] deals with LLC-PK1. Put plainly: Induction of apoptosis in pig LLC-PK1 cells at 0.064 mM after 24 hrs electoporated in presence of compound. The following applies: Sus scrofa. The format is functional, cell-based. An outline of the steps: as §1
Series [3] has as its system LLC-PK1. Put plainly: Induction of apoptosis in pig LLC-PK1 cells at 6 mM after 1 day by DAPI staining. Format: functional, cell-based. The following applies: Sus scrofa. An outline of the steps: (§2)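 LLC-PK1 cells were incubated without drug or with 2 mM or 6 mM aminoglycoside for up to 3 days. Nuclei were stained with DAPI, and the percentage of apoptotic nuclei was counted by microscopy. Camptothecin at 14.3 μM served as positive control. Values are mean ± SD, n = 3, by two-tailed ANOVA against matched controls.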

For series [4], the system named is LLC-PK1. The series is described as follows: Induction of apoptosis in pig LLC-PK1 cells at 6 mM after 2 days by DAPI staining. The conditions noted are these: Sus scrofa. The format is functional, cell-based. An outline of the steps: as §2
Series [5] deals with LLC-PK1. The series is described as follows: Induction of apoptosis in pig LLC-PK1 cells at 6 mM after 3 days by DAPI staining. The conditions noted are these: Sus scrofa. The format is functional, cell-based. In a few lines: as §2
The test system of a further series is Homo sapiens. The series is described as follows: Drug uptake in human at 15 mg/kg. The format is ADME, organism-based. Also on record: dose 15 mg/kg. The conditions noted are these: in vivo.
For series [6], the system named is LLC-PK1. The series is described as follows: Induction of necrosis in pig LLC-PK1 cells assessed as lactate dehydrogenase release. The following applies: Sus scrofa. The format is functional, cell-based.
Series [7] concerns LLC-PK1. Put plainly: Induction of apoptosis in pig LLC-PK1 cells upto 9 mM after 2 days by DAPI staining. The conditions noted are these: Sus scrofa. Format: functional, cell-based. An outline of the steps: (§3)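 LLC-PK1 cells were incubated for 48 h over a concentration series: 0 to 3 mM, or 3 to 9 mM. Apoptotic nuclei were scored as a percentage by DAPI staining under the microscope. Values are mean ± SD, n = 3, by two-tailed ANOVA against drug-free cells.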

Series [8] deals with LLC-PK1. The series is described as follows: Induction of apoptosis in pig LLC-PK1 cells at 2 mM by DAPI staining. Format: functional, cell-based. The following applies: Sus scrofa, TDE = time-dependent effect. An outline of the steps: as §2
The subject of series [9] is LLC-PK1. Put plainly: Induction of apoptosis in pig LLC-PK1 cells assessed as caspase 3 activity at 2 mM after 2 days […]. The format is functional, cell-based. The following applies: Sus scrofa. An outline of the steps: (§4)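 Renal LLC-PK1 cells were incubated up to 3 days with 2 mM drug in continuous exposure. Caspase 3 activity was measured with the fluorogenic substrate N-acetyl-Asp-Glu-Val-Asp-7-amido-4-methylcoumarin and expressed as % of matched untreated controls. The positive control was camptothecin at 14.3 μM. Values are mean ± SD, n = 3, by two-tailed ANOVA against matched controls.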

The test system of series [10] is LLC-PK1. The series is described as follows: Induction of apoptosis in pig LLC-PK1 cells assessed as caspase 3 activity at 2 mM after 1 day […]. The format is functional, cell-based. The conditions noted are these: Sus scrofa. In a few lines:
as §4

For series [11], the system named is LLC-PK1. Put plainly: Induction of apoptosis in pig LLC-PK1 cells at 0.1mM after 24 hrs electoporated in presence of compound. Format: functional, cell-based. The conditions noted are these: Sus scrofa. In a few lines: as §1
Series [12] has as its system LLC-PK1. Put plainly: Induction of apoptosis in pig LLC-PK1 cells measured at 0 to 3 mM after 2 days by DAPI staining. Format: functional, cell-based. The conditions noted are these: Sus scrofa. An outline of the steps:
as §3

Activity calls are given as the source filed them. No cut-off for these calls is given here.

The source of these data is ChEMBL document CHEMBL1275426, “Apoptosis induced by aminoglycosides in LLC-PK1 Cells: comparative study of neomycin, gentamicin, amikacin, and isepamicin using electroporation” (Antimicrob Agents Chemother, 2008).

For the compound `CN[C@@H]1[C@@H](O)[C@@H](O[C@@H]2[C@@H](O)[C@H](O[C@H]3O[C@H](CN)[C@@H](O)[C@H](O)[C@H]3O)[C@@H](N)C[C@H]2NC(=O)[C@@H](O)CN)OC[C@]1(C)O`, in the series with LLC-PK1 [1], the result was Active.

As for `NC[C@@H]1O[C@H](O[C@H]2[C@@H](O)[C@H](O[C@@H]3[C@@H](O)[C@H](N)C[C@H](N)[C@H]3O[C@H]3O[C@H](CN)[C@@H](O)[C@H](O)[C@H]3N)O[C@@H]2CO)[C@H](N)[C@@H](O)[C@@H]1O`, in the series with LLC-PK1 [2], the result was Active.

In the case of `NCC[C@H](O)C(=O)N[C@@H]1C[C@H](N)[C@@H](O[C@H]2O[C@H](CN)[C@@H](O)[C@H](O)[C@H]2O)[C@H](O)[C@H]1O[C@H]1O[C@H](CO)[C@@H](O)[C@H](N)[C@H]1O` [AMIKACIN], the outcome in the series on LLC-PK1 [3], in the series on LLC-PK1 [4], in the series with LLC-PK1 [6] and in the series with LLC-PK1 [7] was inactive. In addition, in the series with LLC-PK1 [5], the outcome was Active. The Drug uptake in the series on Homo sapiens was 25.6 µmol/kg.

For the compound GENTAMICIN [listing 1 of 2 here], the Drug uptake with Homo sapiens came to 8.56 µmol/kg.

Consider GENTAMICIN [listing 2 of 2 here], for which the results for the Activity result in the series with LLC-PK1 [8] and with LLC-PK1 [12] were “tde” and “Dose-dependent effect”, respectively. The result in the series on LLC-PK1 [9], in the series with LLC-PK1 [10] and in the series with LLC-PK1 [11] was Active.
